From PubChem
Rce1 inh: inhibitors of yeast Ras-converting enzyme. Q03530. yeast membranes, quenched prenylated peptide cleavage fluorescence. calls only. hit rate 0.27% among 290,000. AID 2563;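 active = fall in fluorescence gain of 50% or more versus controls, with final raw signal at or below 3038400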;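 note: plate controls were neutral control wells for no effect and wells lacking membranes for full effect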
GRK2 aptamer HTS: human GRK2 inhibition via aptamer displacement. P25098. bead flow cytometry, FAM-aptamer displacement from GRK2. inhibition of aptamer binding, % at 10 µM. hit rate 0.59% among 330,000. AID 488847;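 active = inhibition of aptamer binding above 40%, roughly 3 SD of noise, on plates passing a quality check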;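 note: median bead fluorescence of bound FAM aptamer so fluorescent compounds give negative values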
T cell HTS: T cell immune modulation candidate. 2C CD8+ T cell-vesicle binding, flow cytometry; stronger effect = lower value. AID 2052. hit rate 0.068% among 330,000. response (vesicle binding), % at 7 µM;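 active = response, share of CD8 T cells binding vesicles, and their 90th percentile fluorescence all below set limits, cut at about 80% in these data, passing the limit was not always enough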;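 note: values below 100% mean blocked vesicle binding to the CD8+ T cells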
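Test system: purified 2C TCR transgenic mouse naive CD8+ T cells. Probe or stimulus: QL9-peptide-loaded Drosophila micro-vesicles bearing Ld, ICAM-1 and B7-1. Incubation: binding step 1.5 h, 37 °C, antibody labelling 20 min, ice. Measured by: flow cytometry of vesicle-bound cells.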
Rin1-Abl PPI inh: blocks binding of human Rin1 to Abl. P00519+Q13671. TR-FRET Rin1/Abl binding, biochemical. inhibition, % at 7.35 µM. hit rate 0.4% among 360,000; in the data active = inhibition above about 5%, passing the limit was not always enough
Target sequence (P00519 whole entry, looked up): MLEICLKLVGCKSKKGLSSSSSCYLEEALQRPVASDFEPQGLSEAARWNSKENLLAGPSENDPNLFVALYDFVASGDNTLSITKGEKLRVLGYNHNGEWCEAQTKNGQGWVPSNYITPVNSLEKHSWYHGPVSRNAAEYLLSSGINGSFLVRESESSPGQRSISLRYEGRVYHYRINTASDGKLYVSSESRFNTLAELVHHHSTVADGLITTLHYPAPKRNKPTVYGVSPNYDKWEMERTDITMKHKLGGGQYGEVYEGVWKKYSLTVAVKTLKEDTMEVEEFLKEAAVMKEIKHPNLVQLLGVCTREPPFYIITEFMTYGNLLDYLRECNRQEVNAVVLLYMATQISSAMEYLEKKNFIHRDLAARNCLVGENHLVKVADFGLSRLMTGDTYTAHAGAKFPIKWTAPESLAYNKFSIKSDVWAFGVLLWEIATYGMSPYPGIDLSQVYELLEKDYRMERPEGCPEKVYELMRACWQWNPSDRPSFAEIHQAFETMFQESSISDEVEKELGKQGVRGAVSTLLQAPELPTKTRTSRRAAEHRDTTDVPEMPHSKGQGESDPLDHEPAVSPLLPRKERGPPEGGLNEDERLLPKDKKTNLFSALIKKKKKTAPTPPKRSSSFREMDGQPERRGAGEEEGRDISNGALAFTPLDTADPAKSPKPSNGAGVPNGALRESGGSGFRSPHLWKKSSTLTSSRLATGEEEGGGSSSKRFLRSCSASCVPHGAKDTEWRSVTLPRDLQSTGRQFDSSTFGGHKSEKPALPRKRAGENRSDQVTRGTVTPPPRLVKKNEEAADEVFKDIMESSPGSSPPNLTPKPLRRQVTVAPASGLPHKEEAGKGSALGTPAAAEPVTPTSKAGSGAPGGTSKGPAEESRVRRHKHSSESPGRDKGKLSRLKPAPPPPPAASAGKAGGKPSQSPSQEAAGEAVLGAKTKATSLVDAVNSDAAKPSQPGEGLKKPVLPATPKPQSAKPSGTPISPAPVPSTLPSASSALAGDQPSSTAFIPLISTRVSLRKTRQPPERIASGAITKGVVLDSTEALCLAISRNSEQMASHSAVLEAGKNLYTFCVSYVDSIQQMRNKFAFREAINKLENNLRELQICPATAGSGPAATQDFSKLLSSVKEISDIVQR
Target sequence (Q13671 whole entry, looked up): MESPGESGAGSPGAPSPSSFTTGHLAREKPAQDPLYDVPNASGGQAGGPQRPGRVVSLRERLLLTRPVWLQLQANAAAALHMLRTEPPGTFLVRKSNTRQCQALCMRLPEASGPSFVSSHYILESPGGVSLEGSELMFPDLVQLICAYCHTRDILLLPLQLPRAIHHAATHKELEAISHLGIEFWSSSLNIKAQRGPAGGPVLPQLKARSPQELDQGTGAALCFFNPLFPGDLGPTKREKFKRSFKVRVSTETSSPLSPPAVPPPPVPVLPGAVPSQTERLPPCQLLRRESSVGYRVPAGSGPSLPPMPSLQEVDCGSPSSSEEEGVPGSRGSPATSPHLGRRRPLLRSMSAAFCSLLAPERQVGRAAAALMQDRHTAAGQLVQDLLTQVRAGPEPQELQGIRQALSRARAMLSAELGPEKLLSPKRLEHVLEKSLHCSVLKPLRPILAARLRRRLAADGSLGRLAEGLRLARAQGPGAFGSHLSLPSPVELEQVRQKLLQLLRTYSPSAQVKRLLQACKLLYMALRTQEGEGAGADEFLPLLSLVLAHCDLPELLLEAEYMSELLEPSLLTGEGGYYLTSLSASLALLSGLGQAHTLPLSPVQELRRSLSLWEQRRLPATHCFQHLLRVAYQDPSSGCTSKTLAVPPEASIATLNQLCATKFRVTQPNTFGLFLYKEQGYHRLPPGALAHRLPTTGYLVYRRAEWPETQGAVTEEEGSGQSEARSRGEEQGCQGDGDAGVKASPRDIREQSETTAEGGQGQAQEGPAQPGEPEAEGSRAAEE
Myeloid diff MLP: promotes myeloid progenitor differentiation; hit rate 1% among 360,000; calls only at 10 µM; ER-HoxA9 myeloid progenitors, lysozyme-GFP differentiation, flow cytometry;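 active = normalized GFP-positive differentiation at or above the plate's own cutoff, the solvent-only control mean plus 3 SD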;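 note: cells exposed to compound for four days before flow analysis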
SKN-1 inh: inhibitors of C. elegans SKN-1; hit rate 0.49% among 360,000; inhibition, % at 21.8 µM; C. elegans VP596 Pgst-4::GFP/RFP ratio, acrylamide-induced, 24 h;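 active = interference check ratio from 0.5 to 1.5 plus GFP to RFP signal ratio inhibition reaching or exceeding a fixed threshold, cut at about 30% in these data, passing the limit was not always enough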
GRK2 inh confirm: human GRK2 inhibition confirmation, cherry pick 1. shares compounds with GRK2 aptamer HTS. bead-bound GRK2, FAM-aptamer displacement, flow cytometry. aptamer displacement, % at 10 µM. hit rate 4% among 2,000;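 active = aptamer displacement above 40%, near three times the noise of non-fluorescent compounds, on plates passing quality checks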;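 note: negative values mostly reflect intrinsic compound fluorescence rather than true enhancement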
Aptamer quench 1: counter-screen for GRK2 aptamer inhibitors: fluorescent aptamer quenchers. Fluorescent RNA aptamer beads, quenching, flow cytometry; stronger effect = higher value. fluorescence change (kMESF span), kMESF (concentration not given with the values). shares compounds with GRK2 aptamer HTS. AID 504521. 110 tested, under 10 active;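 active = compounds whose bead fluorescence drops by more than 37 kMESF across the dose range, marking them as dye quenchers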
Aptamer quench SP: quenches fluorescent RNA aptamer, GRK2 hit artifact; AID 504580; shares compounds with GRK2 aptamer HTS; fluorescence response (% of DMSO), % at 10 µM; 2,000 tested, under 10 active; Carboxyfluorescein RNA aptamer on beads, flow cytometry quenching; stronger effect = lower value;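 active = compounds that quench the bead-bound fluorescent RNA probe, cutting fluorescence to under half of the solvent control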;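 note: counterscreen run without GRK2 so only probe quenching by compound is measured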
GRK2 CP2: confirmation of human GRK2 inhibitors binding RNA aptamer site | shares compounds with GRK2 aptamer HTS | bead-bound GRK2, FAM-aptamer displacement, flow cytometry | inhibition of aptamer binding, % at 10 µM | 360 tested, under 10 active | AID 504782;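 active = inhibition of aptamer binding above 40%, about triple the noise seen with nonglowing compounds, on plates passing quality control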;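 note: negative values mostly come from compounds that fluoresce themselves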
Aptamer quench3: quenches fluorescent RNA aptamer, GRK2 hit artifact. shares compounds with GRK2 aptamer HTS. Streptavidin beads, FAM-RNA aptamer fluorescence quenching, flow cytometry. change in fluorescence (kMESF span), kMESF (no concentration beside the values). 25 tested, under 10 active. AID 504819;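 active = compounds quenching the bead-bound labeled aptamer, with fluorescence dropping by more than 37 kMESF over the dose range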
FAM quench SP: quenches fluorescent RNA aptamer, GRK2 hit artifact. fluorescence response vs DMSO, % at 10 µM. carboxyfluorescein RNA aptamer beads, flow cytometry quenching; stronger effect = lower value. shares compounds with GRK2 aptamer HTS. 360 tested, under 10 active;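 active = response vs DMSO under 50%, meaning signal dropped by over half, treated as fluorescence quencher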;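 note: labelled aptamer on streptavidin beads without GRK2 as a quench counter-screen; 100% = bead fluorescence of DMSO wells and lower means quenching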
The depositor's hits bear a star; i = inactive; . = no result given; + = active, no number. Only some compounds are listed: those with a hit (about 2.6% of all), similar ones and a draw of the others.

SMILES | Rce1 inh | GRK2 aptamer HTS | T cell HTS | Rin1-Abl PPI inh | Myeloid diff MLP | SKN-1 inh | GRK2 inh confirm | Aptamer quench SP | others
CC(=O)c1cn(CC(=O)Nc2ccccc2F)c2ccccc12 | . | 72* | 330 | -1 | i | -6 | -6 | 103
CCN(CCCNC(=O)Cn1ncc2c(=O)oc3ccccc3c21)c1cccc(C)c1 | i | 74* | 591 | -12 | i | 20 | 1 | 96
CC(C)(C)S(=O)N1Cc2ccc(CO)cc2[C@@H]1CCO (some centres undefined) | . | . | . | 1 | i | 7 | . | .
COc1ccc(CNC(=O)C2(CC(=O)NC(C)(C)C)CCCC2)cc1 | i | 2 | 186 | 0 | i | 13 | . | .
Cn1nc(C(F)(F)F)c(C(=O)Nc2ccc(F)cc2F)c1Cl | i | 47* | 129 | -2 | i | 2 | -1 | 98
O=C(NCCN1CCOCC1)C(=O)NCc1ccco1 | i | 0 | 149 | -2 | i | -3 | . | .
CCc1nnnn1-c1ccc([N+](=O)[O-])cc1C | i | 0 | 247 | 1 | i | 5 | . | .
Cc1ccc(-c2cccc(C3CC=CC4C3C(=O)N(Cc3ccccc3)C4c3cc(C)ccc3F)c2)cc1 (centres undefined) | i | 4 | 898 | -1 | i | -3 | 1 | 102
CCOC(=O)N1CCC(=NNC(=O)COc2cccc(C)c2)CC1 | i | 0 | 256 | -3 | i | -2 | . | .
O=C(NCc1ccc(Cl)cc1)C(=O)c1cn(CC(=O)N2CCOCC2)c2ccccc12 | i | 45* | 301 | -3 | i | 0 | 2 | 105
O=C1NC2(CCC3(CC2)OCCO3)NN1c1ccc(Cl)cc1 | i | 3 | 242 | 7 | i | -9 | . | .
COc1ccc(C2=CC3=CC(=O)C(C)(O)C(=O)C3=CO2)cc1 (centres undefined) | i | 2 | 198 | . | . | . | . | .
O=C(Nc1ccccc1)c1ccc(CN2CCc3ccccc3C2)cc1 | i | 100* | 255 | 0 | . | 5 | . | . | GRK2 CP2=-14;FAM quench SP=98
Cc1nnc(SCC(=O)Nc2ccc(S(N)(=O)=O)cc2)n(N)c1=O | . | 30 | 392 | 4 | i | -10 | -6 | 100
CCOC(=O)c1cc2c(c(-c3cccc(-c4cc5ccccc5o4)c3)n1)[C@@H](CCO)N(S(=O)C(C)(C)C)C2 (some centres undefined) | . | . | . | -6 | i | 2 | . | .
Cc1cccc(C)c1N1C(=O)[C@@H]2C(c3ccccc3Cl)=NO[C@@H]2C1=O | i | 0 | 247 | 0 | i | 11 | . | . | GRK2 CP2=3;FAM quench SP=100
Nc1ccc(Nc2ccc([N+](=O)[O-])cc2[N+](=O)[O-])cc1 | i | 84* | 364 | -9 | i | 3 | 2 | 92
S=c1[nH]nc(COc2ccccc2)n1Cc1ccccc1 | i | 3 | 572 | -1 | i | 6 | . | .
COc1cccc(-c2nc(-c3ccncc3)no2)c1 | i | 0 | 298 | 3 | i | 29 | . | .
COc1ccc(-c2coc3c(C(=O)Nc4cccc(NS(C)(=O)=O)c4)cccc23)c(C)c1 | . | . | . | 3 | i | 20 | . | .
Cc1ccc(OCC(=O)Nc2ccccc2-c2ccccc2)cc1 | i | 0 | 245 | 2 | i | -2 | . | .
CCCCNC(=O)CN1C(=O)NC2NC(=O)NC21 (centres undefined) | i | 98* | 348 | 1 | i | -10 | 3 | 97
COc1ccc(CN(C)C(=O)c2cccc(S(=O)(=O)N3CCN(c4ccccc4)CC3)c2)c(OC)c1OC | i | 0 | 236 | 0 | i | -5 | . | .
CNS(=O)(=O)c1cn(CC(=O)NCc2ccc(OC)cc2)cc1S(=O)(=O)NC | i | 0 | 82 | 2 | i | 14 | . | .
Cc1ccc(NS(=O)(=O)c2ccc(NC(=O)c3ccccc3C(=O)O)cc2)cc1C | . | 3 | 151 | -2 | i | -5 | . | .
SMILES | Rce1 inh | GRK2 aptamer HTS | T cell HTS | Rin1-Abl PPI inh | Myeloid diff MLP | SKN-1 inh | GRK2 inh confirm | Aptamer quench SP | others
O=C(Nc1cccc([N+](=O)[O-])c1)c1cccc(C(=O)Nc2cccc([N+](=O)[O-])c2)c1 | i | 67* | 228 | -1 | i | 13 | 27 | 101
Cc1ccc(C(=O)Nc2cccc(-c3ccc(N4CCOCC4)nn3)c2)cc1 | i | 2 | 820 | 2 | i | 0 | 1 | 102
CCOc1ccc(S(=O)(=O)N2CCC(C(=O)NCCc3ccc(OC)c(OC)c3)CC2)cc1 | i | 0 | 171 | 0 | i | 1 | . | .
CS(=O)(=O)Oc1ccc2c(c1)O/C(=C\C=C\c1ccccc1)C2=O | i | 49* | 272 | 1 | i | -2 | -5 | 97
N=C1S/C(=C\c2ccccc2F)C(=O)N1c1ccc(F)cc1 | i | 0 | 354 | 0 | i | -1 | . | .
O=C(C1CCN(S(=O)(=O)c2cc(Cl)ccc2Cl)CC1)N1CCCC1 | i | 2 | 489 | -1 | i | 8 | . | .
COc1ccc(NC(=O)N(C)C[C@H]2Oc3ccc(NS(=O)(=O)c4cccs4)cc3C(=O)N([C@@H](C)CO)C[C@@H]2C)cc1 | . | 0 | 264 | -3 | i | -8 | . | .
CCN(CC(=O)NC1CCS(=O)(=O)C1)C(=O)c1cc(OC)c(OC)c(OC)c1 (centres undefined) | . | 60* | 271 | 3 | i | -3 | -1 | 95
O=C(Nc1cc(Cl)ccc1N1CCOCC1)c1ccc(N2CCCCC2)c([N+](=O)[O-])c1 | i | 42* | 336 | -2 | i | 10 | . | . | GRK2 CP2=-11;FAM quench SP=106
Cc1cccc(NC(=O)c2nc[nH]c2C(=O)N[C@@H](Cc2ccccc2)C(=O)OCc2ccccc2)c1 | i | 51* | 732 | 1 | i | 6 | -2 | 103 | GRK2 CP2=-17;FAM quench SP=92
CCOc1ccc(NC(=O)CN(C)C(=O)C(C)N2C(=O)c3ccccc3C2=O)cc1OCC (centres undefined) | . | 1 | 209 | -2 | i | -5 | . | .
Cc1cccnc1NC(=O)CCNC(=O)c1ccccc1Cl | i | 44* | 387 | 1 | i | -13 | . | . | GRK2 CP2=12;FAM quench SP=102
